Experimental data collected from several papers.
Lines come from different studies, so protocols differ.
Target: Mitogen-activated protein kinase kinase kinase kinase 4 (MAP4K4, Homo sapiens, UniProt O95819)

Compound | effect on | mode | method | tested at | endpoint | result
Nc1ncnc2occ(-c3ccc(NC(=O)Nc4cc(C(F)(F)F)ccc4F)cc3)c12 | cell-free assay | inhibitor | – | 20 µM | remaining signal | 0%
O=C(O)c1cc(-c2ccc(C3CCNCC3)cc2)c2ccc(-c3ccc(C(F)(F)F)cc3)cc2c1 | cell-free assay | – | competition with immobilised ligand | 1 µM | remaining binding | 87%
Cc1ccc(C(=O)NCc2ccsc2)cc1C#Cc1cn(C(C)C)c2ncnc(N)c12 | enzyme activity | inhibitor | – | 1 µM | activity vs control | 146%
CC(C)(C)c1nc2c(s1)c1nc(N)ncc1c1ccc(NS(=O)(=O)c3c(F)cccc3F)c(F)c12 | enzyme activity | inhibitor | radiometric | 1 µM | remaining activity | 95%
Oc1ccc(-c2nc(-c3ccncc3)c(-c3ccc(F)cc3)[nH]2)cc1 | cell-free assay | – | – | 0.5 µM | remaining signal | 86.5%
CO[C@@H](C)c1c(Nc2ccc([C@H](N(C)C(=O)C3CCS(=O)(=O)CC3)C(F)(F)F)cc2)cnc2cc(Cl)nn12 | cell-free assay | – | competition with immobilised ligand | 1 µM | remaining binding | 100%
CCCS(=O)(=O)Nc1ccc(F)c(C(=O)c2c[nH]c3ncc(-c4ccc(Cl)cc4)cc23)c1F | enzyme activity | inhibitor | – | 1 µM | inhibition | < 10%
COc1cc2ncnc(Nc3ccc(Oc4ccccc4)c(C)c3C)c2cc1OC | enzyme activity | inhibitor | – | 1 µM | inhibition | -3%
Cc1ccc(Nc2nccc(N(C)c3ccc4c(C)n(C)nc4c3)n2)cc1S(N)(=O)=O | enzyme activity | inhibitor | – | 0.5 µM | remaining activity | 77.4%
Cc1nc(C2CCN(C(=O)c3ccc(OC(F)(F)F)cc3N)CC2)c2ncc(N3CCN(C)CC3)cc2n1 | cell-free assay | – | competition with immobilised ligand | 1 µM | remaining binding | 100%
O=C1Nc2ccc(Cl)cc2C1=Cc1cc(Cl)c(O)c(Cl)c1 | cell-free assay | – | – | 0.5 µM | remaining signal | 4.48%
CN(C(=O)c1ccccc1)c1cc(N(C)c2ccc3c(c2)CCc2ccc(C(=O)NCCN4CCOCC4)cc2C3=O)ccc1F | cell-free assay | – | competition with immobilised ligand | 1 µM | remaining binding | 100%
O=C1NC(=O)c2cc(Nc3ccc(F)cc3)c(Nc3ccc(F)cc3)cc21 | cell-free assay | – | – | 0.5 µM | remaining signal | 91.2%
O=C(Nc1cnn(-c2csc(C(=O)NC3COC3)c2)c1)Nc1ccccc1Cl | enzyme activity | inhibitor | – | 5 µM | remaining activity | 81.1%
CCCCN(CCCC)C(=O)CN1C[C@H](c2cc(OC)c3c(c2)OCO3)[C@@H](C(=O)O)[C@@H]1CC(C)(C)CCC | cell-free assay | – | competition with immobilised ligand | 1 µM | remaining binding | 100%
CC/C(=N\NC(=O)NCc1cccc(O)c1)c1ccc(O)c(C)c1O | enzyme activity | inhibitor | – | 0.1 µM | inhibition | 3.8%
COc1cc2c(N3CCN(C(=O)Nc4ccc(OC(C)C)cc4)CC3)ncnc2cc1OCCCN1CCCCC1 | cell-free assay | – | – | 0.5 µM | remaining signal | 96.6%
Cc1sc(C(=O)NC2COC2)cc1-n1cc(NC(=O)Nc2c(F)cccc2Cl)cn1 | enzyme activity | inhibitor | – | 10 µM | remaining activity | 93.4%
